In ChEMBL document CHEMBL1142874, “Design and synthesis of anticonvulsants from a combined phthalimide-GABA-anilide and hydrazone pharmacophore” (Eur J Med Chem, 2007):
Active and inactive are the calls of the source. No cut-off for these calls is given here.

Tests used:
Mus musculus [1] = test: Neurotoxicity in Albino CF1 mouse at 100 mg/kg, ip after 0.5 hrs by Rotarod test; type: toxicity, organism-based; set-up: dose 100 mg/kg, route intraperitoneal; conditions: in vivo
Procedure, shortened: (§1)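 Rotarod test in mice pre-trained to stay on the rod for two consecutive 90 s trials. Compounds given i.p. at 30, 100 or 300 mg/kg, with testing at 0.5 h and 4 h. Deficit was scored as failure to keep balance on the rod for 1 min in each of three trials. The value recorded is the lowest dose affecting half or more of the mice.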

Mus musculus [2] = test: Anticonvulsant activity in Albino CF1 mouse upto 300 mg/kg, ip in maximal electroshock seizure test; type: functional, organism-based; set-up: dose 300 mg/kg
Procedure, shortened: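 Mice dosed i.p. (0.01 mL/g) at 30, 100 and 300 mg/kg. Electroshock challenge run 30 min and 4 h after dosing.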

Mus musculus [3] = test: Anticonvulsant activity against intraperitoneal picrotoxin-induced seizure in Albino CF1 mouse at 300 mg/kg, ip after 4 hrs; type: functional, organism-based; set-up: dose 300 mg/kg
Procedure, shortened: (§2)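 Mice received the test compound by intraperitoneal injection at 30, 100 or 300 mg/kg. They were then challenged with intraperitoneal picrotoxin and scored for anticonvulsant protection 0.5 h or 4 h after dosing. The value recorded is the lowest dose that protected half or more of the mice. A dash means no activity up to 300 mg/kg.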

Mus musculus [4] = test: Anticonvulsant activity against subcutaneous pentylenetetrazole-induced seizure in Albino CF1 mouse at 300 mg/kg, ip after 4 hrs; type: functional, organism-based; set-up: dose 300 mg/kg
Procedure, shortened: (§3)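 Test compounds given i.p. to mice at 0.01 mL/g, at 30, 100 or 300 mg/kg. The seizure challenge followed at 0.5 h and at 4 h after dosing. The value recorded is the lowest dose that protected half or more of the mice. Where no activity was seen, the maximum dose given was 300 mg/kg.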

Mus musculus [5] = test: Anticonvulsant activity against subcutaneous pentylenetetrazole-induced seizure in Albino CF1 mouse at 100 mg/kg, ip after 0.5 hrs; type: functional, organism-based; set-up: dose 100 mg/kg; procedure, shortened: as §3
Mus musculus [6] = test: Neurotoxicity in Albino CF1 mouse at 300 mg/kg, ip after 4 hrs by Rotarod test; type: toxicity, organism-based; set-up: dose 300 mg/kg, route intraperitoneal; conditions: in vivo; procedure, shortened: as §1
Mus musculus [7] = test: Anticonvulsant activity against subcutaneous strychnine-induced seizure in Albino CF1 mouse at 300 mg/kg, ip after 0.5 hrs; type: functional, organism-based; set-up: dose 300 mg/kg; procedure, shortened: as §3
Mus musculus [8] = test: Anticonvulsant activity against intraperitoneal picrotoxin-induced seizure in Albino CF1 mouse at 100 mg/kg, ip after 0.5 hrs; type: functional, organism-based; set-up: dose 100 mg/kg; procedure, shortened: as §2
Mus musculus [9] = test: Anticonvulsant activity against subcutaneous strychnine-induced seizure in Albino CF1 mouse at 300 mg/kg, ip after 4 hrs; type: functional, organism-based; set-up: dose 300 mg/kg; procedure, shortened: as §3
Mus musculus [10] = test: Anticonvulsant activity against intraperitoneal picrotoxin-induced seizure in Albino CF1 mouse at 30 mg/kg, ip after 0.5 hrs; type: functional, organism-based; set-up: dose 30 mg/kg; procedure, shortened: as §2
Mus musculus [11] = test: Anticonvulsant activity against subcutaneous pentylenetetrazole-induced seizure in Albino CF1 mouse at 300 mg/kg, ip after 0.5 hrs; type: functional, organism-based; set-up: dose 300 mg/kg; procedure, shortened: as §3
Mus musculus [12] = test: Anticonvulsant activity against subcutaneous strychnine-induced seizure in Albino CF1 mouse at 100 mg/kg, ip after 0.5 hrs; type: functional, organism-based; set-up: dose 100 mg/kg; procedure, shortened: as §3
Mus musculus [13] = test: Anticonvulsant activity against intraperitoneal picrotoxin-induced seizure in Albino CF1 mouse at 100 mg/kg, ip after 4 hrs; type: functional, organism-based; set-up: dose 100 mg/kg; procedure, shortened: as §2
Mus musculus [14] = test: Anticonvulsant activity against subcutaneous pentylenetetrazole-induced seizure in Albino CF1 mouse at 100 mg/kg, ip after 4 hrs; type: functional, organism-based; set-up: dose 100 mg/kg; procedure, shortened: as §3
Mus musculus [15] = test: Neurotoxicity in Albino CF1 mouse at 30 mg/kg, ip after 0.5 hrs by Rotarod test; type: toxicity, organism-based; set-up: dose 30 mg/kg, route intraperitoneal; conditions: in vivo; procedure, shortened: as §1
Mus musculus [16] = test: Anticonvulsant activity against intraperitoneal picrotoxin-induced seizure in Albino CF1 mouse at 300 mg/kg, ip after 0.5 hrs; type: functional, organism-based; set-up: dose 300 mg/kg; procedure, shortened: as §2

For `Cc1cc(NC(=O)CCCN2C(=O)c3ccccc3C2=O)ccc1Br`, the Activity (Mus musculus [1]) was “Active”, the Activity (Mus musculus [2]) was “inactive” and the Activity (Mus musculus [3]) was “Active”. The Activity (Mus musculus [4]) was “inactive”, the Activity (Mus musculus [5]) was “Active” and the Activity (Mus musculus [6]) was “Active”. The Activity (Mus musculus [7]) was “inactive”, the Activity (Mus musculus [8]) was “Active” and the Activity (Mus musculus [9]) was “inactive”.

`Cc1cccc(C)c1NC(=O)CCCN1C(=O)c2ccccc2C1=O` was tested, and the Activity (Mus musculus [1]) was “Active”, the Activity (Mus musculus [2]) was “inactive” and the Activity (Mus musculus [10]) was “Active”. For the same compound, the Activity (Mus musculus [11]) was “inactive”, the Activity (Mus musculus [12]) was “Active” and the Activity (Mus musculus [6]) was “Active”. For the same compound, the Activity (Mus musculus [13]) was “Active”, the Activity (Mus musculus [14]) was “Active” and the Activity (Mus musculus [9]) was “Active”.

For `O=C(CCCN1C(=O)c2ccccc2C1=O)Nc1ccc(Cl)cc1`, the Activity (Mus musculus [2]) was “inactive”, the Activity (Mus musculus [3]) was “inactive” and the Activity (Mus musculus [11]) was “inactive”. The Activity (Mus musculus [4]) was “inactive”, the Activity (Mus musculus [12]) was “Active” and the Activity (Mus musculus [6]) was “Active”. For the same compound, the Activity (Mus musculus [15]) was “Active”, the Activity (Mus musculus [16]) was “Active” and the Activity (Mus musculus [9]) was “Active”.
